Source: PubChem
A selection: hits, their analogues and other compounds. The true share with any hit is near 2.4%.
aDG glyco up = increases alpha dystroglycan glycosylation; AID 624168; Pro5-aDG cells, alpha-DG glycosylation AlphaScreen (IIH6); 0% Pro5, 100% B10-LARGE cell signal; activation, % at 10 µM; actives 0.22% (n = 360,000);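 active = activation of at least 8% versus controls, or a plate z-score of at least 8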;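 note: Pro5 are CHO cells carrying HIG-tagged alpha-DG that lacks glycosylation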
Jurkat NFkB inh = inhibitors of the PMA/ionomycin-induced NF-kB reporter in Jurkat cells; PMA/ionomycin-induced NF-kB luciferase reporter, luminescence; inhibition, % at 4 µM; actives 0.53% (n = 330,000); AID 435003; in the data active = inhibition above about 50%
NR2E3 ag-1 = agonists of human nuclear receptor NR2E3; GST-NR2E3/biotin-RetCOR TR-FRET, 1536-well; Q9Y5X4; actives 0.12% (n = 320,000); AID 2300; inhibition of corepressor binding, % at 4.78 µM;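 active = percent inhibition above the cutoff of mean plus 3 SD of all tested compounds, set per screening campaign, cut at about 20% in these data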;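 note: 0% = DMSO wells and 100% = biotin wells as full block of FRET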
Target sequence (Q9Y5X4 whole entry, looked up): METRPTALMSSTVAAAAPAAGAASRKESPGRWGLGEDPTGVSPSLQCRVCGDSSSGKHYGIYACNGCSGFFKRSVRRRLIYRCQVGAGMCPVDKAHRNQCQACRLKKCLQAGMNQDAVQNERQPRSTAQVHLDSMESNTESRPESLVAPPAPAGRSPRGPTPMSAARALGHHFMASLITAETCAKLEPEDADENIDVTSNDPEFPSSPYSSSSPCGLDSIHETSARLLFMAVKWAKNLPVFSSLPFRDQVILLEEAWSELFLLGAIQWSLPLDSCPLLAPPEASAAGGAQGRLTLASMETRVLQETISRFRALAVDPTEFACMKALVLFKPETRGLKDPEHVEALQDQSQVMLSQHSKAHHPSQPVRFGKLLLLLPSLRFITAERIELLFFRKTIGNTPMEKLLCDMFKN
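System: GST-tagged NR2E3 plus biotinylated RetCOR corepressor; Buffer or medium: pH 7.5 Tris-based buffer; Probe or stimulus: RetCOR corepressor, biotinylated, 7 nM; Doses: compound at 4.8 µM, single dose; Schedule: 5 h incubation at 4 °C; Technique: time-resolved FRET; Evaluation: percent inhibition of TR-FRET ratio; Replication: one well per compound, singlicate testing.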
MPTP inh = permeability transition pore inhibition. inhibition, % at 10 µM. AID 602449. isolated mouse mitochondria, Ca2+ swelling absorbance, 30 min. actives 1.4% (n = 360,000);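 active = inhibition of 50% or more, scaled per plate between neutral and stimulator controls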;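 note: 0% = DMSO wells given calcium and 100% = 1 mM EGTA wells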
NR2E3 ag-2 = agonists of human NR2E3 nuclear receptor | actives 0.35% (n = 360,000) | inhibition of corepressor binding, % at 3.98 µM | Q9Y5X4 | CHO-S Gal4-NCOR/VP16-NR2E3 two-hybrid, luciferase;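 active = inhibition above the mean of all tested compounds plus 3 SD, cut at about 70% in these data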;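 note: 0% = DMSO with NR2E3 transfected cells and 100% = cells lacking NR2E3 construct; higher means lower luciferase signal from less NR2E3 corepressor binding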
697 NFkB inh = inhibitors of the PMA/ionomycin-induced NF-kB reporter in 697 B cells | inhibition, % at 4 µM | 697 B-cell NF-kB luciferase reporter, 16 h | actives 0.33% (n = 330,000) | AID 435022; in the data active = inhibition above about 35%
Rh123 counter = membrane potential counter-screen of mitochondrial pore inhibitors | isolated mitochondria, Rhodamine 123 fluorescence | AID 624504 | actives 78% (n = 5,000) | shares compounds with MPTP inh | inhibition, % at 10 µM; in the data active = inhibition above about 22%;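 note: 0% = DMSO vehicle and 100% = positive control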
MPTP swell DR = dose response confirmation of mitochondrial permeability transition pore inhibitors; isolated mitochondria swelling, absorbance; IC50, µM; shares compounds with MPTP inh; actives 58% (n = 780); AID 651561; in the data active = IC50 below about 20 µM
MPTP counter DR = counter-screen for mitochondrial permeability transition pore inhibitors, dose response; shares compounds with MPTP inh; isolated mitochondria counterscreen, fluorescence read-out; IC50, µM; actives 49% (n = 780); in the data active = IC50 below about 80 µM
* = called active by the depositor; i = inactive; / = not tested or not shown.

SMILES | aDG glyco up | Jurkat NFkB inh | NR2E3 ag-1 | MPTP inh | NR2E3 ag-2 | 697 NFkB inh | Rh123 counter | others
O=C(Nc1ccc(Cl)cc1)Nc1cc(S(=O)(=O)N2CCOCC2)ccc1N1CCCC1 | 0 | -12 | -1 | 71* | -20 | -6 | 73*
Cc1ccc(NC(=O)CN(C)C(=O)c2sc3cc(Cl)ccc3c2Cl)cc1 | 0 | 1 | 0 | 1 | -22 | -26 | /
O=C(COc1cccc2ccccc12)Nc1cc(Cl)ccc1C(=O)O | 0 | 15 | 2 | 5 | 45 | 20 | /
CCOC(=O)CSc1nc(-c2ccccn2)ncc1OC | 1 | 0 | -4 | -2 | -14 | -23 | /
N=C1C(c2ccccc2)=C(O)CN1c1cccc(S(=O)(=O)N2CCCCC2)c1 | 0 | -7 | 0 | 1 | 24 | -7 | /
Cc1noc(C)c1NC(=O)Nc1ccc2c(c1)C(=O)N([C@@H](C)CO)C[C@@H](C)[C@H](CN(C)C(=O)Nc1cccc3ccccc13)OCCCC[C@H](C)O2 | 0 | / | / | 1 | -16 | / | /
CCCc1cc(=O)[nH]c2nnc(SCC(=O)N3CC(C)OC(C)C3)n12 (stereo unspecified) | 0 | 10 | 1 | -2 | -10 | 22 | /
COc1ccc(-c2cc(C(=O)N/N=C/c3ccc4c(c3)OCO4)c3ccccc3n2)c(OC)c1 | 0 | -3 | 5 | -1 | -29 | -64 | /
O=C(Cc1nc2ccccc2[nH]1)c1cccc([N+](=O)[O-])c1 | 0 | 2 | -3 | 91* | -71 | -17 | 79*
Cc1ccsc1C(=O)N1CCCCCC1(C)C(=O)NCC(C)C (stereo unspecified) | 0 | / | / | 1 | 23 | / | /
OC(COc1ccc(OCC(O)CN2CCN(Cc3ccccc3)CC2)cc1)CN1CCN(Cc2ccccc2)CC1 (stereo unspecified) | 3 | 5 | -2 | 54* | -2 | -6 | -2 | MPTP swell DR=12*;MPTP counter DR=30*
Cc1cnc(C(=O)N(CCCn2ccnc2)C2C(=O)Nc3ccccc3N=C2c2ccccc2)cn1 (stereo unspecified) | 0 | / | / | -2 | -20 | / | /
CC(C)(C)CN1CCNC[C@H]1Cc1cccc2ccccc12 | 0 | 4 | 1 | 55* | -21 | 21 | -9 | MPTP swell DR=7.1*;MPTP counter DR=66*
COc1cc(OC)c(NC(=S)Nc2cc(Cl)cc(Cl)c2)cc1Cl | 0 | 15 | 4 | 104* | 1 | -1 | 84*
O=[N+]([O-])c1ccccc1CNc1ccc(F)c(Cl)c1 | 0 | -5 | 1 | 76* | -20 | -6 | 80*
CC(=O)Nc1ccc(S(=O)(=O)N2CCN(c3cc4c(cc3[N+](=O)[O-])n(C)c(=O)n4C)CC2)cc1 | 0 | 10 | -1 | 4 | 16 | 9 | /
C/C(CCC12CC3CC(CC(C3)C1)C2)=N\NC(N)=S | 1 | 11 | -3 | 0 | -36 | 20 | /
CCOC(=O)c1cccc(NC(=O)Nc2ccc(OCC)cc2)c1 | 0 | -25 | -1 | 12 | -158 | -54 | /
Cc1ccc2sc(N(CCCN(C)C)C(=O)c3ccc(S(=O)(=O)N4CCc5ccccc5C4)cc3)nc2c1C | 2 | -12 | -2 | 90* | 7 | -18 | -5 | MPTP swell DR=i;MPTP counter DR=>80
Clc1ccc(NC2(c3nnnn3C3CCCCC3)CCCCC2)cc1 | 0 | 23 | -4 | 91* | -6 | 11 | 91*
C/C(=N\NC(=O)c1ccccn1)c1ccc(Cl)cc1 | 0 | -124 | 0 | 1 | -94 | -137 | /
CNS(=O)(=O)c1cn(CC(=O)NCc2ccccc2OC)cc1S(=O)(=O)NC | 0 | -7 | 0 | 0 | -3 | 9 | /
Cc1nn(-c2ccccc2)c(C)c1/C=N/NC(=O)c1cc(C2CC2)[nH]n1 | 0 | -6 | -1 | -2 | 10 | 11 | /
O=C(CN(Cc1ccco1)C(=O)CNS(=O)(=O)c1ccc(F)cc1)NCc1ccco1 | 0 | 15 | 2 | 1 | -27 | -2 | /
COc1ccc(/C=N\NC(=O)COc2ccccc2Cl)cc1Cn1nc(C)cc1C | 1 | 9 | 0 | 0 | 44 | 8 | /
COc1cc(NC(=O)COC(=O)c2[nH]c(C)c(C(C)=O)c2C)cc(OC)c1 | 0 | 13 | / | 2 | 20 | 6 | /
